Data on three compounds can be found in ChEMBL document CHEMBL3526107, “In vivo-formed versus preformed metabolite kinetics of trans-resveratrol-3-sulfate and trans-resveratrol-3-glucuronide” (Drug Metab Dispos, 2012).

Holding throughout (assay type): ADME, organism-based
A short description of series [1]: AUC (0 to t) in C57BL/6 mouse at 5 mg/kg administered intraarterially by LC-MS/MS analysis. More on the design: dose 5 mg/kg, route intra-arterial. As to conditions: plasma. The method, boiled down: (§1)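 Carotid-cannulated male C57BL/6 mice, food withheld for the first 10 h, dosed at 5 mg/kg intraarterially in saline; n = 4. Serial plasma samples taken 2.5–600 min are analysed by LC-MS/MS in negative ESI mode after methanol precipitation with acetaminophen as IS. Noncompartmental analysis uses linear trapezoidal AUC, with Cl = Dose/AUC0-inf, Vss = Cl×MRT, and t1/2 = 0.693/k.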

Series [2] in a line: AUC (0 to infinity) in C57BL/6 mouse at 5 mg/kg administered intraarterially by LC-MS/MS analysis. The arrangement: time infinity, dose 5 mg/kg, route intra-arterial. As to conditions: plasma. The method, boiled down:
as §1

Series [3] is described as follows: Clearance in C57BL/6 mouse at 5 mg/kg administered intraarterially by LC-MS/MS analysis. As to conditions: in vivo. More on the design: dose 5 mg/kg, route intra-arterial. The procedure, abridged:
as §1

A short description of series [4]: Volume of distribution at steady state in C57BL/6 mouse at 5 mg/kg administered intraarterially by LC-MS/MS analysis. The arrangement: dose 5 mg/kg, route intra-arterial. Conditions: in vivo, read-out: Vdss. The method, boiled down: as §1
Series [5] can be described thus: Terminal half life in C57BL/6 mouse at 5 mg/kg administered intraarterially by LC-MS/MS analysis. The arrangement: dose 5 mg/kg, route intra-arterial. As to conditions: in vivo, read-out: beta t1/2. The procedure, abridged:
as §1

Series [6] is described as follows: Cmax in C57BL/6 mouse at 5 mg/kg administered intraarterially by LC-MS/MS analysis. The arrangement: dose 5 mg/kg, route intra-arterial. As to conditions: in vivo. The method, boiled down: as §1
Series [7] in a line: Tmax in C57BL/6 mouse at 5 mg/kg administered intraarterially by LC-MS/MS analysis. More on the design: dose 5 mg/kg, route intra-arterial. Conditions: in vivo. The method, boiled down: as §1
A short description of series [8]: AUC (0 to t) in C57BL/6 mouse at 3.5 mg/kg administered intraarterially by LC-MS/MS analysis. As to conditions: plasma. More on the design: dose 3.5 mg/kg, route intra-arterial. The procedure, abridged:
(§2)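 Single 3.5 mg/kg intraarterial bolus in saline via carotid cannula to fasted male C57BL/6 mice; n = 4. Blood (20 µl) is drawn serially over 2.5–600 min and at 24 h. Plasma with ascorbic acid is precipitated with methanol containing acetaminophen IS, then quantified by negative-mode LC-MS/MS. Noncompartmental parameters: trapezoidal AUC, Cl = Dose/AUC0-inf, Vss = Cl×MRT0-inf, t1/2 = 0.693/terminal slope.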

Series [9] in a line: AUC (0 to infinity) in C57BL/6 mouse at 3.5 mg/kg administered intraarterially by LC-MS/MS analysis. More on the design: time infinity, dose 3.5 mg/kg, route intra-arterial. Conditions: plasma. The method, boiled down: as §2
Series [10] can be described thus: Clearance in C57BL/6 mouse at 3.5 mg/kg administered intraarterially by LC-MS/MS analysis. More on the design: dose 3.5 mg/kg, route intra-arterial. Conditions: in vivo. The method, boiled down: as §2
Series [11] in a line: Volume of distribution at steady state in C57BL/6 mouse at 3.5 mg/kg administered intraarterially by LC-MS/MS analysis. More on the design: dose 3.5 mg/kg, route intra-arterial. Conditions: in vivo, read-out: Vdss. The method, boiled down: as §2
Series [12] is described as follows: Terminal half life in C57BL/6 mouse at 3.5 mg/kg administered intraarterially by LC-MS/MS analysis. More on the design: dose 3.5 mg/kg, route intra-arterial. Conditions: in vivo, read-out: beta t1/2. The method, boiled down:
as §2

A short description of series [13]: Cmax in C57BL/6 mouse at 3.5 mg/kg administered intraarterially by LC-MS/MS analysis. More on the design: dose 3.5 mg/kg, route intra-arterial. Conditions: in vivo. The method, boiled down: as §2
A short description of series [14]: Tmax in C57BL/6 mouse at 3.5 mg/kg administered intraarterially by LC-MS/MS analysis. The arrangement: dose 3.5 mg/kg, route intra-arterial. As to conditions: in vivo. The method, boiled down: as §2
Series [15] in a line: AUC (0 to t) in C57BL/6 mouse at 15 mg/kg administered intraarterially by LC-MS/MS analysis. More on the design: dose 15 mg/kg, route intra-arterial. Conditions: plasma. The procedure, abridged:
(§3)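 Male C57BL/6 mice (20–25 g), fasted for the first 10 h of sampling. Single 15 mg/kg bolus in 20% 2-hydroxypropyl-β-cyclodextrin in saline via carotid artery cannula. Serial 20 µl blood draws from 2.5 to 600 min, plus 24 h; n = 5. Plasma is methanol-precipitated (acetaminophen IS) and run on negative-ESI LC-MS/MS. Noncompartmental analysis: linear trapezoidal AUC, Cl = Dose/AUC0-inf, Vss = Cl×MRT, t1/2 = 0.693/k.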

Series [16] in a line: AUC (0 to infinity) in C57BL/6 mouse at 15 mg/kg administered intraarterially by LC-MS/MS analysis. More on the design: time infinity, dose 15 mg/kg, route intra-arterial. Conditions: plasma. The procedure, abridged:
as §3

Series [17] can be described thus: Clearance in C57BL/6 mouse at 15 mg/kg administered intraarterially by LC-MS/MS analysis. The arrangement: dose 15 mg/kg, route intra-arterial. As to conditions: in vivo. The method, boiled down:
as §3

Series [18] is described as follows: Volume of distribution at steady state in C57BL/6 mouse at 15 mg/kg administered intraarterially by LC-MS/MS analysis. The arrangement: dose 15 mg/kg, route intra-arterial. Conditions: in vivo, read-out: Vdss. The procedure, abridged:
as §3

A short description of series [19]: Terminal half life in C57BL/6 mouse at 15 mg/kg administered intraarterially by LC-MS/MS analysis. The arrangement: dose 15 mg/kg, route intra-arterial. As to conditions: in vivo, read-out: beta t1/2. The method, boiled down:
as §3

Series [20] is described as follows: Cmax in C57BL/6 mouse at 15 mg/kg administered intraarterially by LC-MS/MS analysis. As to conditions: in vivo. The arrangement: dose 15 mg/kg, route intra-arterial. The method, boiled down:
as §3

Series [21] in a line: Tmax in C57BL/6 mouse at 15 mg/kg administered intraarterially by LC-MS/MS analysis. More on the design: dose 15 mg/kg, route intra-arterial. As to conditions: in vivo. The procedure, abridged:
as §3

On to `O=S(=O)(O)Oc1cc(O)cc(/C=C/c2ccc(O)cc2)c1`, for which the AUC(0-t) (usually exposure summed from dosing to a finite time, without extrapolation to infinity) in [1] was 4.05 µM·h. For the same compound, the AUC(0-inf) (commonly the area under the concentration-time curve extrapolated to infinity) in series [2] is 4.26 µM·h. In [3], the clearance (commonly the volume of plasma or blood freed of the substance per unit of time) was 76.3 mL/min/kg. Also, the Vd in [4] is 6.37 L/kg. Also, the half-life in series [5] was 2.13 h. Further, the concentration in [6] peaked (Cmax) at 14.8 µM. In addition, the Tmax (as a rule, the time from dosing to the highest level) in series [7] is 2.5 min.
In series [8], `O=C(O)[C@H]1O[C@@H](Oc2cc(O)cc(/C=C/c3ccc(O)cc3)c2)[C@H](O)[C@@H](O)[C@@H]1O` gave an area under the curve AUC(0-t) of 10.8 µM·h. The AUC(0-inf) in series [9] was 11.8 µM·h. For the same compound, the clearance in [10] is 13.8 mL/min/kg. In [11], the Vd is 4.55 L/kg. The half-life in series [12] was 4.54 h. The Cmax (in general, the highest concentration seen after dosing) in series [13] was 27.8 µM. Further, the Tmax in series [14] is 2.5 min.
Compound `Oc1ccc(/C=C/c2cc(O)cc(O)c2)cc1` [RESVERATROL] showed an AUC(0-t) in series [15] of 8.5 µM·h. The compound also gave an AUC(0-inf) in [16] of 9.85 µM·h. In series [17], this compound gave a clearance of 119 mL/min/kg. In [18], the Vd was determined as 37.6 L/kg. Besides, the half-life in [19] came to 3.18 h. The same compound had a maximum concentration (Cmax) in series [20] of 15.3 µM. For the same compound, the Tmax in [21] was 2.5 min.
